# Source: publication PMC10357458 (ACS Omega, 2023)
# Tested on: CAIX-positive SK-RC-52 cells
# Test: Cellular binding, flow cytometry and confocal microscopy on CAIX-positive cells
# Assay type: cell-based, human
# Conditions: fluorescent derivatives, 100 nM, 30 min
# In short: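 SK-RC-52 human renal carcinoma cells were grown in RPMI with 10% FCS and 1% antibiotic-antimycotic at 37 °C, 5% CO₂, and split 1:6 with 0.05% trypsin-EDTA. For confocal imaging, cells were seeded at 10^4 per chamber well in RPMI with 10% FBS and 10 mM HEPES, then grown overnight. Fluorescein-labelled test compounds were imaged with DAPI-stained nuclei. Acetazolamide-fluorescein was the positive control and untargeted fluorescein the negative control.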
structure (smiles),measurement,value
"CC(=O)Nc1nnc(S(N)(=O)=O)s1 [AAZ, acetazolamide]",binding to CAIX on the surface of SK-RC-52 cells,accumulated on the surface
